Measured values reported in ChEMBL document CHEMBL1944532, “Synthesis and evaluation of anticancer activity of some novel 6-aryl-2-(p-sulfamylphenyl)-pyridazin-3(2H)-ones” (Eur J Med Chem, 2012).
Calls of active or inactive are those of the source. The rule behind the calls is not given here.

Assays:
SK-MEL-5 = experiment: Cytotoxicity against human SK-MEL-5 cells after 48 hrs by SRB assay; type: functional; details: SK-MEL-5, 48 h
How it was run: (§1)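 NCI 60-cell-line five-dose screen. Cells were grown in 1640 medium with 5% fetal calf serum and 2 mM L-glutamine, with inoculum density set by cell line, and pre-incubated 24 h. Compound in DMSO was added at 10^-4 to 10^-8 M (10-fold steps) with 48 h continuous exposure. Growth was read by SRB protein assay, and GI50, TGI and LC50 were derived from dose-response.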

SF-295 [1] = experiment: Cytotoxicity against human SF295 cells after 48 hrs by SRB assay; type: functional; details: SF-295, 48 h
How it was run: (§2)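 NCI five-dose screen on the ~60-line human tumor panel. Cells grown in RPMI-1640 with 5% fetal calf serum and 2 mM L-glutamine, seeded at line-dependent density and preincubated 24 h. Compound added from DMSO at 10-fold dilutions from 10^-4 to 10^-8 M, continuous exposure 48 h. Growth read by sulforhodamine B protein stain. GI50, TGI and LC50 derived per line.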

SF-268 [2] = experiment: Cytotoxicity against human SF268 cells after 48 hrs by SRB assay; type: functional; details: SF-268, 48 h; how it was run: as §2
UACC-62 = experiment: Antitumor activity against human UACC62 cells implanted in mouse dosed qd for 4 days by formazan dye-based hollow fiber assay; type: functional, organism-based
How it was run: (§3)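 Cells grown inside polyvinylidene fluoride hollow fibers; each line implanted into both intraperitoneal and subcutaneous compartments in mice. Compound given ip at two doses on a QD x 4 schedule. Fibers then recovered and viable cell mass measured by formazan dye conversion. Scored 2 per dose giving ≥50% reduction in viable cell mass (%T/C 50).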

SK-OV-3 = experiment: Cytotoxicity against human SKOV3 cells after 48 hrs by SRB assay; type: functional; details: SK-OV-3, 48 h; how it was run: as §1
LOX IMVI = experiment: Antitumor activity against human LOXIMVI cells implanted in mouse dosed qd for 4 days by formazan dye-based hollow fiber assay; type: functional, organism-based; how it was run: as §3
T47D = experiment: Cytotoxicity against human T47D cells after 48 hrs by SRB assay; type: functional; how it was run: as §1
SF-295 [3] = experiment: Cytotoxicity against human SF295 cells assessed as cell growth at 10 uM after 48 hrs by SRB assay; type: functional; details: SF-295, 48 h, read-out: Activity
How it was run: (§4)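 NCI primary single-dose screen at 10^-5 M against the full panel of about 60 human tumor cell lines. Cells were in RPMI-1640 with 5% fetal calf serum and 2 mM L-glutamine and preincubated 24 h. Compound was given in DMSO with 48 h exposure. Growth was estimated by sulforhodamine B protein assay.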

K562 = experiment: Cytotoxicity against human K562 cells after 48 hrs by SRB assay; type: functional; details: K562, 48 h
How it was run: (§5)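 NCI ~60-line panel in RPMI-1640 with 5% fetal calf serum and 2 mM L-glutamine, pre-incubated 24 h. Compound in DMSO tested at five 10-fold concentrations (10^-4 to 10^-8 M) with 48 h continuous exposure. Growth measured by sulforhodamine B protein assay. GI50 (50% net growth inhibition), TGI (total inhibition) and LC50 (50% net cell death) derived from dose-response.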

Hs-578T = experiment: Cytotoxicity against human Hs578T cells after 48 hrs by SRB assay; type: functional; how it was run: as §5
RXF 393 = experiment: Cytotoxicity against human RXF393 cells after 48 hrs by SRB assay; type: functional; details: RXF 393, 48 h; how it was run: as §2
MCF7 = experiment: Cytotoxicity against human MCF7 cells assessed as cell growth at 10 uM after 48 hrs by SRB assay; type: functional; details: MCF7, 48 h, read-out: Activity; how it was run: as §4
SNB-75 = experiment: Cytotoxicity against human SNB75 cells after 48 hrs by SRB assay; type: functional; details: SNB-75, 48 h; how it was run: as §1
UACC-257 = experiment: Cytotoxicity against human UACC257 cells after 48 hrs by SRB assay; type: functional; details: UACC-257, 48 h; how it was run: as §1
HOP-92 = experiment: Cytotoxicity against human HOP92 cells after 48 hrs by SRB assay; type: functional; details: HOP-92, 48 h; how it was run: as §5
SK-MEL-2 = experiment: Cytotoxicity against human SK-MEL-2 cells assessed as cell growth at 10 uM after 48 hrs by SRB assay; type: functional; details: SK-MEL-2, 48 h, read-out: Activity
How it was run: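 NCI primary one-dose screen at 10^-5 M against the full panel of about 60 human tumour cell lines, run to the NCI Drug Evaluation Branch protocol.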

SF-268 [4] = experiment: Cytotoxicity against human SF268 cells assessed as cell growth at 10 uM after 48 hrs by SRB assay; type: functional; details: SF-268, 48 h, read-out: Activity; how it was run: as §4
OVCAR-5 = experiment: Cytotoxicity against human OVCAR5 cells after 48 hrs by SRB assay; type: functional; details: OVCAR-5, 48 h; how it was run: as §2
NCI-H522 [5] = experiment: Cytotoxicity against human NCI-H522 cells assessed as cell growth at 10 uM after 48 hrs by SRB assay; type: functional; details: NCI-H522, 48 h, read-out: Activity; how it was run: as §4
NCI-H522 [6] = experiment: Cytotoxicity against human NCI-H522 cells after 48 hrs by SRB assay; type: functional; details: NCI-H522, 48 h; how it was run: as §2
MDA-MB-231 = experiment: Cytotoxicity against human MDA-MB-231 cells assessed as cell growth at 10 uM after 48 hrs by SRB assay; type: functional; details: MDA-MB-231, 48 h, read-out: Activity; how it was run: as §4
NCI-H522 [7] = experiment: Antitumor activity against human NCI-H522 cells implanted in mouse dosed qd for 4 days by formazan dye-based hollow fiber assay; type: functional, organism-based; how it was run: as §3
NCI-H226 = experiment: Cytotoxicity against human NCI-H226 cells after 48 hrs by SRB assay; type: functional; details: NCI-H226, 48 h; how it was run: as §2
NCI-H322M = experiment: Cytotoxicity against human NCI-H322M cells after 48 hrs by SRB assay; type: functional; how it was run: as §2

With `CCc1ccc(-c2ccc(=O)n(-c3ccc(S(N)(=O)=O)cc3)n2)cc1` as the compound, how does the LC50 (SK-MEL-5) read?
Its LC50 is greater than 100 µM.

And the GI50 (SK-MEL-5; read-out: GI50)?
Its GI50 is 0.453 µM.

And the GI50 (SK-MEL-5; read-out: pGI50 (converted))?
Its GI50 is 0.457 µM.

What about the TGI (SK-MEL-5; read-out: pTGI (converted)) of the same compound?
Its TGI is 7.59 µM.

And the LC50 (SF-295 [1])?
Its LC50 is 75.9 µM.

What about the GI50 (SF-295 [1]; read-out: GI50) of the same compound?
The GI50 was 0.554 µM.

And the GI50 (SF-295 [1]; read-out: pGI50 (converted))?
Its GI50 is 0.55 µM.

What about the TGI (SF-295 [1]; read-out: pTGI (converted)) of the same compound?
The TGI was 17.4 µM.

What about the LC50 (SF-268 [2]) of the same compound?
Its LC50 is greater than 100 µM.

What about the GI50 (SF-268 [2]; read-out: GI50) of the same compound?
The GI50 was 4.25 µM.

And the GI50 (SF-268 [2]; read-out: pGI50 (converted))?
Its GI50 is 4.27 µM.

And the TGI (SF-268 [2]; read-out: pTGI (converted))?
Its TGI is 47.9 µM.

What about the Activity (UACC-62) of the same compound?
The Activity was “inactive”.

What about the LC50 (SK-OV-3) of the same compound?
The LC50 was greater than 100 µM.

What about the GI50 (SK-OV-3; read-out: GI50) of the same compound?
The GI50 was 4.02 µM.

What about the GI50 (SK-OV-3; read-out: pGI50 (converted)) of the same compound?
Its GI50 is 3.98 µM.

What about the TGI (SK-OV-3; read-out: pTGI) of the same compound?
The TGI was greater than 100 µM.

What about the Activity (LOX IMVI) of the same compound?
The Activity was “inactive”.

What about the LC50 (T47D) of the same compound?
The LC50 was greater than 100 µM.

What about the GI50 (T47D; read-out: GI50) of the same compound?
Its GI50 is 2.56 µM.

And the GI50 (T47D; read-out: pGI50 (converted))?
Its GI50 is 2.57 µM.

What about the TGI (T47D; read-out: pTGI) of the same compound?
The TGI was greater than 100 µM.

What about the growth at 10 µM (SF-295 [3]) of the same compound?
Its growth at 10 µM is 18.4%.

What about the GI50 (K562; read-out: GI50) of the same compound?
Its GI50 is 0.257 µM.

What about the GI50 (K562; read-out: pGI50 (converted)) of the same compound?
Its GI50 is 0.257 µM.

And the CC50 (K562; read-out: pLC50 (the source's name) (converted))?
The CC50 was greater than 100 µM.

And the TGI (K562; read-out: pTGI)?
Its TGI is greater than 100 µM.

And the LC50 (50% net cell kill) (Hs-578T)?
The LC50 (50% net cell kill) was greater than 100 µM.

What about the GI50 (Hs-578T; read-out: GI50) of the same compound?
The GI50 was 1.03 µM.

And the GI50 (Hs-578T; read-out: pGI50 (converted))?
Its GI50 is 1.02 µM.

What about the TGI (Hs-578T; read-out: pTGI (converted)) of the same compound?
The TGI was 17 µM.

What about the LC50 (RXF 393) of the same compound?
Its LC50 is greater than 100 µM.

And the GI50 (RXF 393; read-out: GI50)?
The GI50 was 3.51 µM.

And the GI50 (RXF 393; read-out: pGI50 (converted))?
The GI50 was 3.55 µM.

And the TGI (RXF 393; read-out: pTGI (converted))?
Its TGI is 28.2 µM.

And the growth at 10 µM (MCF7)?
Its growth at 10 µM is 30.1%.

And the LC50 (SNB-75)?
The LC50 was greater than 100 µM.

What about the GI50 (SNB-75; read-out: GI50) of the same compound?
Its GI50 is 1.76 µM.

What about the GI50 (SNB-75; read-out: pGI50 (converted)) of the same compound?
Its GI50 is 1.74 µM.

What about the TGI (SNB-75; read-out: pTGI (converted)) of the same compound?
The TGI was 28.8 µM.

And the LC50 (UACC-257)?
Its LC50 is greater than 100 µM.

What about the GI50 (UACC-257; read-out: GI50) of the same compound?
The GI50 was greater than 100 µM.

And the GI50 (UACC-257; read-out: pGI50 (converted))?
Its GI50 is greater than 100 µM.

And the TGI (UACC-257; read-out: pTGI)?
The TGI was greater than 100 µM.

And the LC50 (HOP-92)?
Its LC50 is greater than 100 µM.

And the GI50 (HOP-92; read-out: GI50)?
Its GI50 is 17.3 µM.

What about the GI50 (HOP-92; read-out: pGI50 (converted)) of the same compound?
Its GI50 is 17.4 µM.

What about the TGI (HOP-92; read-out: pTGI (converted)) of the same compound?
Its TGI is 75.9 µM.

And the growth at 10 µM (SK-MEL-2)?
Its growth at 10 µM is 1.5%.

What about the growth at 10 µM (SF-268 [4]) of the same compound?
The growth at 10 µM was 42%.

What about the LC50 (OVCAR-5) of the same compound?
The LC50 was greater than 100 µM.

And the GI50 (OVCAR-5; read-out: GI50)?
Its GI50 is 41.4 µM.

What about the GI50 (OVCAR-5; read-out: pGI50 (converted)) of the same compound?
The GI50 was 41.7 µM.

And the TGI (OVCAR-5; read-out: pTGI)?
Its TGI is greater than 100 µM.

And the growth at 10 µM (NCI-H522 [5])?
The growth at 10 µM was -33.6%.

What about the LC50 (NCI-H522 [6]) of the same compound?
The LC50 was greater than 100 µM.

And the GI50 (NCI-H522 [6]; read-out: GI50)?
Its GI50 is 0.0966 µM.

And the GI50 (NCI-H522 [6]; read-out: pGI50 (converted))?
Its GI50 is 0.0955 µM.

And the TGI (NCI-H522 [6]; read-out: pTGI (converted))?
The TGI was 0.631 µM.

And the growth at 10 µM (MDA-MB-231)?
The growth at 10 µM was 66.8%.

What about the Activity (NCI-H522 [7]) of the same compound?
The Activity was “inactive”.

What about the LC50 (NCI-H226) of the same compound?
The LC50 was greater than 100 µM.

What about the GI50 (NCI-H226; read-out: GI50) of the same compound?
Its GI50 is 13.5 µM.

What about the GI50 (NCI-H226; read-out: pGI50 (converted)) of the same compound?
Its GI50 is 13.5 µM.

And the TGI (NCI-H226; read-out: pTGI)?
Its TGI is greater than 100 µM.

What about the LC50 (NCI-H322M) of the same compound?
Its LC50 is greater than 100 µM.

What about the GI50 (NCI-H322M; read-out: GI50) of the same compound?
Its GI50 is 14.3 µM.

What about the GI50 (NCI-H322M; read-out: pGI50 (converted)) of the same compound?
Its GI50 is 14.1 µM.

What about the TGI (NCI-H322M; read-out: pTGI (converted)) of the same compound?
The TGI was 100 µM.
